From ChEMBL document CHEMBL1126664, “Pyrazoline bisphosphonate esters as novel antiinflammatory and antiarthritic agents” (1993)

How the values were obtained:
[1] = tested on: Mus musculus; assay: Inhibition of delayed type hypersensitivity granuloma results at 100 mg/kg in wet weight; format: functional
How it was run: (§1)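 Groups of 10 female CF-1 mice (25 g) were sensitised sc over the inguinal lymph node with mBSA emulsion in Freund's incomplete adjuvant plus dextran. Two mBSA-soaked hydroxyapatite disks were implanted per mouse. Sc dosing ran daily from implantation to day 9, then granulomas were excised for wet and dry weights. Student's paired t test.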

[2] = tested on: Mus musculus; assay: Inhibition of delayed type hypersensitivity granuloma results at 100 mg/kg in dry weight; format: functional; how it was run: as §1
[3] = tested on: Mus musculus; assay: Inhibition of antigen-induced polyarthritis (AIP) in mice at the dose of 50 mg/kg; format: functional
How it was run: (§2)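 Murine antigen-induced arthritis: mice immunized with mBSA (with M. tuberculosis), boosted at 7 days, and challenged 14 days later with 200 μg mBSA in saline into the left rear stifle joint. Dosed sc (scruff; saline vehicle, pH 7.0) 5 of 7 days from day 0 to 28. H&E sagittal joint sections scored 1–5 each for inflammation, pannus, and cartilage/bone erosion, summed to a global score (max 20). One-way ANOVA versus vehicle.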

[4] = tested on: Mus musculus; assay: Inhibition of antigen-induced polyarthritis (AIP) in mice at the dose of 15 mg/kg; format: functional; how it was run: as §2
[5] = tested on: Rattus norvegicus; assay: Inhibition of rat adjuvant induced polyarthritis (AIP) at the dose of 30 mg/kg in the non-injected paw; format: functional
How it was run: (§3)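 Rat adjuvant arthritis induced by M. tuberculosis in mineral oil into the left hindpaw on day 0. Dosed sc once daily for 28 days in sterile saline adjusted to pH 7.0. Change in paw volume of the injected and noninjected hindpaws measured on day 28 by mercury-displacement plethysmography, giving % inhibition versus the sc vehicle arthritic control.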

[6] = tested on: Mus musculus; assay: Inhibition of antigen-induced polyarthritis (AIP) in mice at the dose of 200 mg/kg; format: functional; how it was run: as §2
[7] = tested on: Rattus norvegicus; assay: (§4) Inhibition of rat adjuvant induced polyarthritis (AIP) at the dose of 5 mg/kg in the injected paw; format: functional; how it was run: as §3
[8] = tested on: Rattus norvegicus; assay: (§5) Inhibition of rat adjuvant induced polyarthritis (AIP) at the dose of 15 mg/kg in the non-injected paw; format: functional; how it was run: as §3
[9] = tested on: Rattus norvegicus; assay: Inhibition of rat adjuvant induced polyarthritis (AIP) at the dose of 30 mg/kg in the injected paw; format: functional; how it was run: as §3
[10] = tested on: Rattus norvegicus; assay: Inhibition of adjuvant-induced polyarthritis (AIP) in rats at the dose of 5 mg/kg in the non-injected paw
[11] = tested on: Rattus norvegicus; assay: Inhibition of rat adjuvant induced polyarthritis (AIP) at the dose of 10 mg/kg in the injected paw; format: functional; how it was run: as §3
[12] = tested on: Rattus norvegicus; assay: (§6) Inhibition of rat adjuvant induced polyarthritis (AIP) at the dose of 15 mg/kg in the injected paw; format: functional; how it was run: as §3
[13] = tested on: Rattus norvegicus; assay: Inhibition of adjuvant-induced polyarthritis (AIP) in rats at the dose of 10 mg/kg in the non-injected paw
[14] = tested on: Mus musculus; assay: Inhibition of antigen-induced polyarthritis (AIP) in mice at the dose of 5 mg/kg; format: functional; how it was run: as §2
[15] = tested on: Mus musculus; assay: Inhibition of antigen-induced polyarthritis (AIP) in mice at the dose of 100 mg/kg; format: functional; how it was run: as §2
[16] = tested on: Mus musculus; assay: Inhibition of antigen-induced polyarthritis (AIP) in mice at the dose of 30 mg/kg; format: functional; how it was run: as §2
[17] = tested on: Rattus norvegicus; assay: Inhibition of rat adjuvant induced arthritis (AIP) at the dose of 15 mg/kg in the non-injected paw; format: functional
How it was run: (§7)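 Rats received adjuvant (M. tuberculosis in mineral oil) into the left hindpaw on day 0. Compounds in sterile saline, pH 7.0, were given sc once daily for 28 days, with sc vehicle arthritic controls. Paw volume change in injected and noninjected hindpaws was measured on day 28 by mercury-displacement plethysmography.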

[18] = tested on: Rattus norvegicus; assay: Inhibition of rat adjuvant induced arthritis (AIP) at the dose of 100 mg/kg in the non-injected paw; format: functional; how it was run: as §7
[19] = tested on: Rattus norvegicus; assay: as §6; format: functional; how it was run: as §7; remark: listed apart in the source
[20] = tested on: Rattus norvegicus; assay: Inhibition of rat adjuvant induced polyarthritis (AIP) at the dose of 100 mg/kg in the injected paw; format: functional; how it was run: as §7
[21] = tested on: Mus musculus; assay: Inhibition of antigen-induced arthritis (AIA) in mice at the dose of 100 mg/kg; format: functional
How it was run: (§8)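 Mice were immunised, boosted after 7 days, and challenged 14 days later with 200 μg mBSA in saline into the left rear stifle joint. Dosing was sc in saline at pH 7.0, 5 of 7 days, from challenge (day 0) to day 28. H&E sagittal joint sections were graded 1–5 each for soft tissue inflammation, pannus, and cartilage and bone erosion, then summed (max 20). One-way ANOVA vs vehicle.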

[22] = tested on: Rattus norvegicus; assay: Inhibition of rat adjuvant-induced arthritis (AIP) at the dose of 60 mg/kg in the non-injected paw; format: functional; how it was run: as §7
[23] = tested on: Rattus norvegicus; assay: as §4; format: functional; how it was run: as §7; remark: listed apart in the source
[24] = tested on: Mus musculus; assay: Inhibition of delayed type hypersensitivity granuloma results at 50 mg/kg in dry weight; format: functional; how it was run: as §1
[25] = tested on: Mus musculus; assay: Inhibition of delayed type hypersensitivity granuloma results at 25 mg/kg in dry weight; format: functional; how it was run: as §1
[26] = tested on: Rattus norvegicus; assay: Inhibition of rat adjuvant-induced arthritis (AIP) at the dose of 15 mg/kg in the non-injected paw; format: functional; how it was run: as §7
[27] = tested on: Mus musculus; assay: Inhibition of antigen-induced arthritis (AIA) in mice at the dose of 50 mg/kg in the non-injected paw; format: functional
[28] = tested on: Mus musculus; assay: Inhibition of delayed type hypersensitivity granuloma results at 50 mg/kg in wet weight; format: functional; how it was run: as §1
[29] = tested on: Mus musculus; assay: Inhibition of antigen-induced arthritis (AIA) in mice at the dose of 100 mg/kg in the non-injected paw; format: functional
[30] = tested on: Rattus norvegicus; assay: Inhibition of rat adjuvant induced polyarthritis (AIP) at the dose of 60 mg/kg in the injected paw; format: functional; how it was run: as §7
[31] = tested on: Mus musculus; assay: Inhibition of antigen-induced arthritis (AIA) in mice at the dose of 25 mg/kg in the non-injected paw; format: functional
[32] = tested on: Rattus norvegicus; assay: Inhibition of rat adjuvant-induced arthritis (AIP) at the dose of 100 mg/kg in the non-injected paw; format: functional; how it was run: as §7
[33] = tested on: Rattus norvegicus; assay: Inhibition of rat adjuvant-induced arthritis (AIP) at the dose of 5 mg/kg in the non-injected paw; format: functional; how it was run: as §7
[34] = tested on: Mus musculus; assay: Inhibition of delayed type hypersensitivity granuloma at 25 mg/kg in wet weight; format: functional; how it was run: as §1
[35] = tested on: Rattus norvegicus; assay: Inhibition of rat adjuvant induced polyarthritis (AIP) at the dose of 100 mg/kg in the non-injected paw; format: functional; how it was run: as §7
[36] = tested on: Rattus norvegicus; assay: as §5; format: functional; how it was run: as §7; remark: listed apart in the source
[37] = tested on: Mus musculus; assay: Inhibition of antigen-induced arthritis (AIA) in mice at the dose of 50 mg/kg; format: functional; how it was run: as §8
[38] = tested on: Rattus norvegicus; assay: Inhibition of rat adjuvant induced arthritis (AIP) at the dose of 60 mg/kg in the non-injected paw; format: functional; how it was run: as §7
[39] = tested on: Mus musculus; assay: Inhibition of antigen-induced arthritis (AIA) in mice at the dose of 200 mg/kg; format: functional; how it was run: as §8
[40] = tested on: Mus musculus; assay: Inhibition of antigen-induced arthritis (AIA) in mice at the dose of 25 mg/kg; format: functional; how it was run: as §8
[41] = tested on: Rattus norvegicus; assay: Inhibition of rat adjuvant induced arthritis (AIP) at the dose of 5 mg/kg in the non-injected paw; format: functional; how it was run: as §7
[42] = tested on: Mus musculus; assay: Inhibition of delayed type hypersensitivity granuloma results at 25 mg/kg in wet weight; format: functional; how it was run: as §1

Structure (SMILES): O=C(C1=NNC(P(=O)(O)O)(P(=O)(O)O)C1)C1CCCCC1
- inhibition in vivo at 100 mg/kg [1]: 1%
- inhibition in vivo at 100 mg/kg [2]: 16%

Structure (SMILES): CCOP(=O)(OCC)C1(P(=O)(OCC)OCC)CC(C(=O)c2ccccc2)=NN1C
- inhibition in vivo at 100 mg/kg [1]: 11%
- inhibition in vivo at 100 mg/kg [2]: 8%

Structure (SMILES): O=P(O)(O)C(Cl)(Cl)P(=O)(O)O [CLODRONIC ACID]
- inhibition in vivo at 50 mg/kg [3]: 46%
- inhibition in vivo at 15 mg/kg [4]: 46%
- inhibition in vivo at 30 mg/kg [5]: 54%
- inhibition in vivo at 200 mg/kg [6]: 52%
- inhibition in vivo at 5 mg/kg [7]: 21%
- inhibition in vivo at 15 mg/kg [8]: 70%
- inhibition in vivo at 30 mg/kg [9]: 36%
- inhibition in vivo at 5 mg/kg [10]: 51%
- inhibition in vivo at 10 mg/kg [11]: 38%
- inhibition in vivo at 15 mg/kg [12]: 33%
- inhibition in vivo at 10 mg/kg [13]: 61%
- inhibition in vivo at 5 mg/kg [14]: 4%
- inhibition in vivo at 100 mg/kg [15]: 51%
- inhibition in vivo at 30 mg/kg [16]: 46%
- inhibition in vivo at 100 mg/kg [1]: 45%
- inhibition in vivo at 100 mg/kg [2]: 47%

Structure (SMILES): CCOP(=O)(OCC)C1(P(=O)(OCC)OCC)CC(C(=O)c2ccccc2C)=NN1
- inhibition in vivo at 15 mg/kg [17]: 49%
- inhibition in vivo at 100 mg/kg [18]: 66%
- inhibition in vivo at 15 mg/kg [19]: 18%
- inhibition in vivo at 100 mg/kg [20]: 9%
- inhibition in vivo at 100 mg/kg [21]: 8%
- inhibition in vivo at 100 mg/kg [1]: 37%
- inhibition in vivo at 100 mg/kg [2]: 48%

Structure (SMILES): CCOP(=O)(OCC)C1(P(=O)(OCC)OCC)CC(C(=O)c2ccccc2)=NN1Cc1cccc(CN2N=C(C(=O)c3ccccc3)CC2(P(=O)(OCC)OCC)P(=O)(OCC)OCC)c1
- inhibition in vivo at 100 mg/kg [2]: -31%

Structure (SMILES): CCOP(=O)(OCC)C1(P(=O)(OCC)OCC)CC(C(=O)c2cccc(F)c2)=NN1
- inhibition in vivo at 60 mg/kg [22]: 46%
- inhibition in vivo at 5 mg/kg [23]: 0%
- inhibition in vivo at 50 mg/kg [24]: 51%
- inhibition in vivo at 25 mg/kg [25]: 49%
- inhibition in vivo at 15 mg/kg [26]: 46%
- inhibition in vivo at 50 mg/kg [27]: 52%
- inhibition in vivo at 15 mg/kg [19]: 4%
- inhibition in vivo at 50 mg/kg [28]: 45%
- inhibition in vivo at 100 mg/kg [29]: 55%
- inhibition in vivo at 60 mg/kg [30]: 8%
- inhibition in vivo at 100 mg/kg [20]: 22%
- inhibition in vivo at 25 mg/kg [31]: 42%
- inhibition in vivo at 100 mg/kg [32]: 55%
- inhibition in vivo at 5 mg/kg [33]: 0%
- inhibition in vivo at 25 mg/kg [34]: 42%
- inhibition in vivo at 100 mg/kg [1]: 58%
- inhibition in vivo at 100 mg/kg [2]: 65%

Structure (SMILES): CCOP(=O)(OCC)C1(P(=O)(OCC)OCC)CC(C(=O)c2ccccc2)=NN1CCCN1N=C(C(=O)c2ccccc2)CC1(P(=O)(OCC)OCC)P(=O)(OCC)OCC
- inhibition in vivo at 100 mg/kg [1]: 10%
- inhibition in vivo at 100 mg/kg [2]: 5%

Structure (SMILES): CCOP(=O)(OCC)C1(P(=O)(OCC)OCC)CC(C(=O)c2ccc(OC)cc2)=NN1
- inhibition in vivo at 15 mg/kg [19]: 12%
- inhibition in vivo at 100 mg/kg [20]: 0%
- inhibition in vivo at 100 mg/kg [21]: 23%
- inhibition in vivo at 100 mg/kg [35]: 16%
- inhibition in vivo at 100 mg/kg [1]: 35%
- inhibition in vivo at 15 mg/kg [36]: 17%
- inhibition in vivo at 100 mg/kg [2]: 50%

Structure (SMILES): CCOP(=O)(OCC)C1(P(=O)(OCC)OCC)CC(C(=O)c2ccccc2)=NN1
- inhibition in vivo at 5 mg/kg [23]: 28%
- inhibition in vivo at 15 mg/kg [17]: 31%
- inhibition in vivo at 50 mg/kg [37]: 35%
- inhibition in vivo at 60 mg/kg [38]: 56%
- inhibition in vivo at 50 mg/kg [24]: 42%
- inhibition in vivo at 25 mg/kg [25]: 42%
- inhibition in vivo at 200 mg/kg [39]: 48%
- inhibition in vivo at 25 mg/kg [40]: 16%
- inhibition in vivo at 100 mg/kg [18]: 50%
- inhibition in vivo at 15 mg/kg [19]: 25%
- inhibition in vivo at 50 mg/kg [28]: 33%
- inhibition in vivo at 5 mg/kg [41]: 50%
- inhibition in vivo at 60 mg/kg [30]: 23%
- inhibition in vivo at 25 mg/kg [42]: 36%
- inhibition in vivo at 100 mg/kg [20]: 13%
- inhibition in vivo at 100 mg/kg [21]: 48%
- inhibition in vivo at 100 mg/kg [1]: 56%
- inhibition in vivo at 100 mg/kg [2]: 51%
